Our source for the Activity and MIC values is ChEMBL document CHEMBL1141626, “Thiosemicarbazones active against Clostridium difficile” (2008).

The test system of test [1] is Bacillus subtilis. As to the kind of experiment: Antimicrobial activity against Bacillus subtilis. Type of test: functional, organism-based.
The test system of test [2] is Streptococcus pyogenes. As to the kind of experiment: Antimicrobial activity against Streptococcus pyogenes. Type of test: functional, organism-based.
The subject of test [3] is Staphylococcus aureus. The experiment in a line: Antimicrobial activity against Micrococcus pyogenes. It is filed as functional, organism-based.
For test [4], the system named is Escherichia coli. The experiment in a line: Antimicrobial activity against Escherichia coli. It is filed as functional, organism-based.
Test [5] relates to Clostridioides difficile. The experiment in a line: Antimicrobial activity against Clostridium difficile NCTC 11204 after 48 hrs. It is filed as functional. To be noted: NCTC 11204, 48 h. Put shortly:
(§1)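 Anaerobes incubated in an anaerobic cabinet for broth MIC determination. Drug-free incubations of the same organisms served as controls. Value is the minimum inhibitory concentration.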

Test [6] relates to Clostridioides difficile. As to the kind of experiment: Antimicrobial activity against Clostridium difficile O27 after 48 hrs. It is filed as functional. Put shortly:
as §1

The subject of test [7] is Clostridioides difficile. As to the kind of experiment: Antimicrobial activity against Clostridium difficile Z162 after 48 hrs. Type of test: functional. In short, it runs like this: as §1
Test [8] concerns Clostridioides difficile. The experiment in a line: Antimicrobial activity against Clostridium difficile Z229 after 48 hrs. It is filed as functional. In short, it runs like this: as §1
The test system of test [9] is Staphylococcus epidermidis. The experiment in a line: Antimicrobial activity against Staphylococcus epidermidis NCTC 11047 after 24 hrs. To be noted: NCTC 11047, 24 h. It is filed as functional. Put shortly:
(§2)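 MIC by dilution in nutrient broth. Anaerobic organisms were incubated in an anaerobic cabinet. Controls were the same organisms incubated without test compound.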

Test [10] has as its system Staphylococcus epidermidis. The experiment in a line: Antimicrobial activity against Staphylococcus epidermidis 9 after 24 hrs. Type of test: functional. Put shortly:
as §2

Test [11] concerns Staphylococcus epidermidis. The experiment in a line: Antimicrobial activity against Staphylococcus epidermidis 4 after 24 hrs. It is filed as functional. Put shortly: as §2
The test system of test [12] is Staphylococcus aureus. As to the kind of experiment: Antimicrobial activity against Staphylococcus aureus ATCC 6538 after 24 hrs. Type of test: functional. To be noted: ATCC 6538, 24 h. In short, it runs like this:
as §2

Test [13] has as its system Staphylococcus aureus. As to the kind of experiment: Antimicrobial activity against Staphylococcus aureus H1 after 24 hrs. Type of test: functional. Put shortly: as §2
Test [14] has as its system Staphylococcus aureus. The experiment in a line: Antimicrobial activity against Staphylococcus aureus K1 after 24 hrs. It is filed as functional. In short, it runs like this: as §2
In test [15] the test system is Staphylococcus aureus. As to the kind of experiment: Antimicrobial activity against methicillin-resistant Staphylococcus aureus A1 after 24 hrs. Type of test: functional. In short, it runs like this:
as §2

Test [16] relates to Staphylococcus aureus. The experiment in a line: Antimicrobial activity against methicillin-resistant Staphylococcus aureus C3 after 24 hrs. Type of test: functional. Put shortly:
as §2

Test [17] deals with Staphylococcus aureus. As to the kind of experiment: Antimicrobial activity against methicillin-resistant Staphylococcus aureus E1 after 24 hrs. It is filed as functional. In short, it runs like this:
as §2

Test [18] deals with Cutibacterium acnes. As to the kind of experiment: Antimicrobial activity against Propionibacterium acnes NCTC 737 after 48 hrs. Type of test: functional. To be noted: NCTC 737, 48 h. Put shortly:
as §2

For test [19], the system named is Cutibacterium acnes. As to the kind of experiment: Antimicrobial activity against Propionibacterium acnes B5 after 48 hrs. Type of test: functional. Put shortly: as §1
Test [20] concerns Cutibacterium acnes. The experiment in a line: Antimicrobial activity against Propionibacterium acnes C3 after 48 hrs. It is filed as functional. Put shortly:
as §2

The test system of test [21] is Cutibacterium acnes. The experiment in a line: Antimicrobial activity against Propionibacterium acnes C5 after 48 hrs. It is filed as functional. In short, it runs like this: as §2
Test [22] has as its system Trichophyton mentagrophytes. As to the kind of experiment: Antimicrobial activity against Trichophyton mentagrophytes. It is filed as functional, organism-based.
Test [23] has as its system Candida albicans. As to the kind of experiment: Antimicrobial activity against Candida albicans. Type of test: functional, organism-based.

Molecules are shown by their SMILES. ≈ marks a conversion by molar mass, not a printed value. Calls of active or inactive are those of the source. The rule behind the calls is not given here. A value given as a limit tells only on which side of the number the result lay.

The term MIC denotes the least concentration at which growth counts as inhibited. Read a low MIC as inhibition by little substance.

As for `CCNC(=S)N/N=C/c1ccc([N+](=O)[O-])o1`, the outcome in test [1], in test [2], in test [3], in test [4], in test [22] and in test [23] was Active. Further, the minimal inhibitory concentration (MIC) in test [5] was 64 mg/L (≈ 264 µM); in test [6], 64 mg/L (≈ 264 µM); in [7], 128 mg/L (≈ 528 µM); in test [8], 8 mg/L (≈ 33 µM); in test [9] it was 32 mg/L (≈ 132 µM); in test [10], 64 mg/L (≈ 264 µM). In addition, the minimal inhibitory concentration (MIC) turned out to be 32 mg/L (≈ 132 µM) in [11]; 32 mg/L (≈ 132 µM) in test [12]; 16 mg/L (≈ 66 µM) in test [13]; 64 mg/L (≈ 264 µM) in test [14]; 64 mg/L (≈ 264 µM) in [15]; 64 mg/L (≈ 264 µM) in test [16]. For the same compound, the minimum inhibitory concentration (MIC) in [17] worked out at 64 mg/L (≈ 264 µM); in test [18], 16 mg/L (≈ 66 µM); in [19] it was 32 mg/L (≈ 132 µM); in [20], 2 mg/L (≈ 8.26 µM); in test [21] it was 32 mg/L (≈ 132 µM).
`CC(C)NC(=S)N/N=C/c1ccc([N+](=O)[O-])o1`: the MIC in test [5] was greater than 256 mg/L; in [6], 64 mg/L (≈ 250 µM); in test [7], greater than 256 mg/L; in [8] it was 128 mg/L (≈ 499 µM); in test [9], 64 mg/L (≈ 250 µM); in [10], greater than 256 mg/L. Further, the MIC in [11] is greater than 256 mg/L; in [12], 64 mg/L (≈ 250 µM); in [13], 128 mg/L (≈ 499 µM); in [14] it was greater than 256 mg/L; in [15], greater than 256 mg/L; in [16] it was greater than 256 mg/L. In addition, the MIC in test [17] is greater than 256 mg/L; in test [18] it was 64 mg/L (≈ 250 µM); in test [19] it was greater than 256 mg/L; in [20] it was 32 mg/L (≈ 125 µM); in test [21], 64 mg/L (≈ 250 µM).
On to `CNC(=S)N/N=C/c1ccc([N+](=O)[O-])o1`, for which the minimum inhibitory concentration (MIC) was greater than 256 mg/L in test [5]; 64 mg/L (≈ 280 µM) in test [6]; greater than 256 mg/L in [7]; 64 mg/L (≈ 280 µM) in test [8]; 16 mg/L (≈ 70.1 µM) in test [9]; 128 mg/L (≈ 561 µM) in test [10]. For the same compound, the MIC is 32 mg/L (≈ 140 µM) in test [11]; 64 mg/L (≈ 280 µM) in test [12]; 64 mg/L (≈ 280 µM) in [13]; 128 mg/L (≈ 561 µM) in test [14]; 64 mg/L (≈ 280 µM) in test [15]; greater than 256 mg/L in test [16]. Also, the minimal inhibitory concentration (MIC) in test [17] came out at 64 mg/L (≈ 280 µM); in test [18], 16 mg/L (≈ 70.1 µM); in test [19] it was 64 mg/L (≈ 280 µM); in [20], 16 mg/L (≈ 70.1 µM); in test [21], 64 mg/L (≈ 280 µM).
`CNC(=S)N/N=C/C=C/c1ccc([N+](=O)[O-])o1`: the minimal inhibitory concentration (MIC) came to 64 mg/L (≈ 252 µM) in [5]; 32 mg/L (≈ 126 µM) in [6]; 32 mg/L (≈ 126 µM) in [7]; 16 mg/L (≈ 62.9 µM) in test [8]; 32 mg/L (≈ 126 µM) in [9]; 64 mg/L (≈ 252 µM) in test [10]. For the same compound, the MIC was 32 mg/L (≈ 126 µM) in test [11]; 32 mg/L (≈ 126 µM) in [12]; 16 mg/L (≈ 62.9 µM) in test [13]; greater than 256 mg/L in test [14]; 64 mg/L (≈ 252 µM) in [15]; 64 mg/L (≈ 252 µM) in [16]. Besides, the minimal inhibitory concentration (MIC) in test [17] came out at 64 mg/L (≈ 252 µM); in [18], 16 mg/L (≈ 62.9 µM); in test [19], 1 mg/L (≈ 3.93 µM); in [20], 1 mg/L (≈ 3.93 µM); in test [21], 64 mg/L (≈ 252 µM).
Take `CCNC(=S)N/N=C/C=C/c1ccco1`: the MIC in test [5] is greater than 256 mg/L; in test [6] it was 64 mg/L (≈ 287 µM); in test [7] it was greater than 256 mg/L; in test [8], 64 mg/L (≈ 287 µM); in [9], greater than 256 mg/L; in test [10], greater than 256 mg/L. The MIC in [11], in [12], in [13], in [14], in [15] and in [16] was greater than 256 mg/L in each case. Also, the MIC was greater than 256 mg/L in [17]; 16 mg/L (≈ 71.7 µM) in test [18]; greater than 256 mg/L in test [19]; 32 mg/L (≈ 143 µM) in test [20]; 32 mg/L (≈ 143 µM) in [21].
For the compound `CC(C)(C)NC(=S)N/N=C/c1ccc([N+](=O)[O-])o1`, the minimum inhibitory concentration (MIC) in test [5] is 128 mg/L (≈ 474 µM); in test [6], greater than 256 mg/L; in [7], 128 mg/L (≈ 474 µM); in test [8] it was 16 mg/L (≈ 59.2 µM); in test [9], 128 mg/L (≈ 474 µM); in [10], greater than 256 mg/L. The MIC in [11] is greater than 256 mg/L; in test [12] it was 64 mg/L (≈ 237 µM); in test [13], greater than 256 mg/L; in test [14], 64 mg/L (≈ 237 µM); in test [15], greater than 256 mg/L; in test [16], greater than 256 mg/L. For the same compound, the MIC in test [17] is greater than 256 mg/L; in [18], 64 mg/L (≈ 237 µM); in test [19] it was 32 mg/L (≈ 118 µM); in test [20], 16 mg/L (≈ 59.2 µM); in test [21] it was 16 mg/L (≈ 59.2 µM).
